Measurements pooled from the literature.
Compare with care: the assays were run in different laboratories. Converted amounts (≈) assume the structure as drawn.
Organism: Pseudomonas aeruginosa

SMILES | effect on | technique | strain | tested at | time | quantity | value
COc1cc(Cc2cnc(N)nc2N)cc(OC)c1OC | microbial growth | broth dilution | ATCC27853 |  |  | MIC | 8 µg/mL (≈ 27.6 µM)
Cc1[nH]c(C(=O)Nc2ccc(C(=O)NCC(=O)O)cc2N2CC[C@H](NC(=O)OC(C)(C)C)C2)c(Cl)c1Cl | microbial growth | broth dilution | ATCC27853 |  |  | MIC | > 32 µg/mL
O=C(C=Cc1ccc(O)c(O)c1)OCCc1ccccc1 | microbial growth | broth dilution | ATCC27853 |  |  | MIC | 64 µg/mL (≈ 225 µM)
C[C@H]1COc2c(N3CCN(C)CC3)c(F)cc3c(=O)c(C(=O)O)cn1c23 | microbial killing |  | ATCC47085 |  |  | MBC | 7.81 µg/mL (≈ 21.6 µM)
COc1cc(C#C[C@H](O)CC(C)C)ccc1O | microbial growth | absorbance |  | 100 µM | 24 h | activity vs control | 98%
CC(C)(C)OC(=O)N1CCN(c2cc(C(=O)NCC(=O)O)ccc2NC(=O)c2cc(Br)c(Br)[nH]2)CC1 | microbial growth | broth dilution | ATCC27853 |  |  | MIC | > 32 µg/mL
COc1cc(C#CC(=O)CC(C)C)ccc1O | microbial growth | absorbance |  | 100 µM | 24 h | activity vs control | 87%
Cl.O=C(O)CNC(=O)c1ccc(NC(=O)c2cc(Br)c(Br)[nH]2)c(N2CCNCC2)c1 | microbial growth | broth dilution | ATCC27853 |  |  | MIC | > 32 µg/mL
COc1cc(C#CC(=O)c2cccc(C)c2)ccc1O | microbial growth | absorbance |  | 10 µM | 24 h | activity vs control | 98%
Cc1[nH]c(C(=O)Nc2ccc(C(=O)NCC(=O)O)cc2N2CC[C@@H](N)C2)c(Cl)c1Cl.Cl | microbial growth | broth dilution | ATCC27853 |  |  | MIC | > 32 µg/mL
Nc1ccccc1OC(=O)C=Cc1ccc(O)c(O)c1 | microbial growth | broth dilution | ATCC27853 |  |  | MIC | 32 µg/mL (≈ 118 µM)
CC(C)(C)OC(=O)N[C@H]1CCN(c2cc(C(=O)NCC(=O)O)ccc2NC(=O)c2cc(Br)c(Br)[nH]2)C1 | microbial growth | broth dilution | ATCC27853 |  |  | MIC | > 32 µg/mL
COc1cccc(C(O)C#Cc2ccc(O)c(OC)c2)c1 (stereo not drawn) | microbial growth | absorbance |  | 10 µM | 24 h | activity vs control | 96%
COc1cc(C=Nc2ccccc2Br)ccc1O | microbial growth | disc diffusion |  | 2000 µg/mL | 24 h | inhibition zone | 14.2 mm
COc1cccc(C(=O)C#Cc2ccc(O)c(OC)c2)c1 | microbial growth | absorbance |  | 100 µM | 24 h | activity vs control | 82%
CC(C)(O/N=C(\C(=O)N[C@@H]1C(=O)N2C(C(=O)[O-])=C(C[n+]3ccccc3)CS[C@H]12)c1csc(N)n1)C(=O)O | microbial growth | disc diffusion |  | 2000 µg/mL | 24 h | inhibition zone | 9.5 mm
COc1cc(C#CC(O)c2ccccc2)ccc1O (stereo not drawn) | microbial growth | absorbance |  | 100 µM | 24 h | activity vs control | 82%
CC(C)(O/N=C(\C(=O)N[C@@H]1C(=O)N2C(C(=O)[O-])=C(C[n+]3ccccc3)CS[C@H]12)c1csc(N)n1)C(=O)O | microbial growth | broth dilution | ATCC27853 |  | 20 h | MIC | 1 µg/mL (≈ 1.83 µM)
Cc1[nH]c(C(=O)Nc2ccc(C(=O)NCc3n[nH]c(=O)o3)cc2N2CCN(C(=O)OC(C)(C)C)CC2)c(Cl)c1Cl | microbial growth | broth dilution | ATCC27853 |  |  | MIC | > 32 µg/mL
C[C@@H](O)[C@H]1C(=O)N2C(C(=O)O)=C(SCCN=CN)C[C@H]12 | microbial growth | disc diffusion |  | 2000 µg/mL | 24 h | inhibition zone | 17 mm
Cc1ccccc1NC(=O)C=Cc1ccc(O)c(O)c1 | microbial growth | broth dilution | ATCC27853 |  |  | MIC | 8 µg/mL (≈ 29.7 µM)
COc1ccccc1C(=O)C#Cc1ccc(F)c(F)c1 | microbial growth | absorbance |  | 10 µM | 24 h | activity vs control | 86%
CC(C)NCC(COc1cccc2ccccc12)OC(=O)C=Cc1ccc(O)c(O)c1 (stereo not drawn) | microbial growth | broth dilution | ATCC27853 |  |  | MIC | 64 µg/mL (≈ 152 µM)
Cc1[nH]c(C(=O)Nc2ccc(C(=O)NCC(=O)O)cc2N2CCN(C(=O)OC(C)(C)C)CC2)c(Cl)c1Cl | microbial growth | broth dilution | ATCC27853 |  |  | MIC | > 32 µg/mL
COc1cc(C#CC(=O)C2CCCCC2)ccc1O | microbial growth | absorbance |  | 100 µM | 24 h | activity vs control | 80%
Cl.N[C@H]1CCN(c2cc(C(=O)NCC(=O)O)ccc2NC(=O)c2cc(Br)c(Br)[nH]2)C1 | microbial growth | broth dilution | ATCC27853 |  |  | MIC | > 32 µg/mL
COc1cc(C=Nc2ccc(Cl)cc2Cl)ccc1O | microbial growth | disc diffusion |  | 2000 µg/mL | 24 h | inhibition zone | 14.4 mm
